Series [1] in a line: Cytotoxicity against mock-infected human CEM174 cells after 5 days by MTT assay. The class given is cell-based. Conditions: read-out: TC50. Put shortly: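 Uninfected CEM174 cells handled as in the antiviral assay (1 × 10⁵ cells/mL, compound dilutions, 5 days, 37 °C, 5% CO₂). Proliferation read by MTT reduction. TC₅₀ = concentration inhibiting cell proliferation by 50%.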
For orientation: Formazan colour is commonly taken as a measure of viable cells.

A short description of series [2]: Therapeutic index, TC50 for human CEM174 cells to EC50 for SIV-induced syncytium in human CEM174 cells. The series is classed as cell-based. The settings on record: read-out: TI. The method in brief: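 Ratio TC₅₀/EC₅₀. TC₅₀ comes from the MTT proliferation assay in uninfected CEM174 cells. EC₅₀ comes from microscopic scoring of syncytia in CEM174 cells infected with 100 TCID₅₀ SIV per well. Both were run over 5 days at 37 °C, 5% CO₂.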

The target in series [3] is Structural capsid protein (Human immunodeficiency virus 1) (UniProt Q76129). Put plainly: Binding affinity to HIV1 capsid protein assessed as viral capsid assembly rate at 1 mM by ultraviolet spectrophotometry (RVb= 60.56 +/- 3.77 milliOD/min).
The test system of series [4] is Simian immunodeficiency virus. Put plainly: Antiviral activity against SIV-induced syncytium in human CEM174 cells assessed as inhibition of virus-induced cytopathogenicity after 5 days. Conditions: CEM174, 120 h. The class given is functional, organism-based. The method in brief:
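CEM174 cells at 1 × 10⁵ cells/mL in 96-well format, infected with 100 TCID₅₀ SIV per well alongside serial dilutions of compound. Incubated 5 days at 37 °C, 5% CO₂, humidified. Syncytium (giant cell) formation scored microscopically. EC₅₀ = concentration protecting cells 50% against SIV cytopathogenicity.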
For orientation: Cytopathic effects are the visible damage that an infection or toxin causes in cultured cells.

In series [5] the target is Structural capsid protein (Human immunodeficiency virus 1) (UniProt Q76129). Put plainly: Binding affinity to HIV1 capsid protein assessed as inhibition of viral capsid assembly at 1 mM after 600 mins by turbidity-based ultraviolet spectrophotometry.

Active and inactive are the calls of the source. The rule behind the calls is not given here.

Chain of Structural capsid protein (Human immunodeficiency virus 1) (Q76129 as listed by the source): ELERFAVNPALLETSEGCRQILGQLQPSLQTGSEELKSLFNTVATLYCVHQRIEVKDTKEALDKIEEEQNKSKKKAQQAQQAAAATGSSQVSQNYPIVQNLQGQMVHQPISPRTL

Turning to `COc1ccc(/C=N/NC(=O)[C@H](Cc2c[nH]cn2)NC(=O)c2ccc(OC)cc2)cc1`, in series [1], the CC50 at 120 h was over 100 µM. Also, the selectivity ratio in series [2] was over 244. In series [3], the Activity (milli optical density/minute) worked out at 3.58. For the same compound, in series [4], the EC50 (usually the concentration at which the effect is half-maximal) was 0.41 µM. For the same compound, the inhibition entry in series [5] is “Active”.

`COc1ccc(C(=O)N[C@@H](Cc2ccc(O)cc2)C(=O)N/N=C/c2ccc(Cl)cc2)cc1`: the CC50 at 120 h in series [1] was 40 µM. Moreover, in series [2], the selectivity ratio came out at 2.69. For the same compound, in series [3], the Activity (milli optical density/minute) worked out at 24.3. The EC50 in series [4] was 14.9 µM. In addition, the inhibition entry in series [5] was “inactive”.

Regarding `COc1ccc(C(=O)N[C@@H](Cc2ccc(O)cc2)C(=O)N/N=C/c2ccccc2)cc1`, the CC50 at 120 h in series [1] is over 100 µM. In series [2], the selectivity ratio is over 21.7. Further, the Activity (milli optical density/minute) in series [3] is 32.5. Also, the half-maximal effective concentration (EC50) in series [4] came to 4.61 µM.

Consider `COc1ccc(C(=O)N[C@@H](Cc2c[nH]cn2)C(=O)N/N=C/c2ccc(C)cc2)cc1`, for which the CC50 at 120 h in series [1] was over 100 µM. The selectivity ratio in series [2] was over 64.5. In addition, the Activity (milli optical density/minute) in series [3] worked out at 6.05. Besides, the EC50 in series [4] is 1.55 µM.

With `COc1ccc(C(=O)N[C@@H](Cc2c[nH]cn2)C(=O)N/N=C/c2ccc([N+](=O)[O-])cc2)cc1`, the CC50 at 120 h in series [1] was over 100 µM. The selectivity ratio in series [2] is over 22.7. For the same compound, in series [3], the Activity (milli optical density/minute) is 12.6. In series [4], the EC50 worked out at 4.4 µM.

Turning to `CC[C@@H](C)[C@H](NC(=O)c1ccc(OC)cc1)C(=O)N/N=C/c1ccco1`, the CC50 at 120 h in series [1] was over 100 µM. Also, in series [2], the selectivity ratio was over 58.8. Besides, the Activity (milli optical density/minute) in series [3] turned out to be 5.82. Moreover, the EC50 in series [4] was determined as 1.7 µM.

As to `COc1ccc(C(=O)N[C@@H](Cc2c[nH]cn2)C(=O)N/N=C/c2ccc(Cl)cc2)cc1`, in series [1], the CC50 at 120 h is over 100 µM. For the same compound, in series [2], the selectivity ratio was over 30.6. Besides, the Activity (milli optical density/minute) in series [3] amounted to 8.89. Also, in series [4], the EC50 is 3.27 µM.

Take `COc1ccc(C(=O)N[C@H](C(=O)N/N=C/c2ccccc2)[C@H](C)O)cc1`: the CC50 at 120 h in series [1] was over 100 µM. Besides, the selectivity ratio in series [2] is over 130. Besides, the Activity (milli optical density/minute) in series [3] stood at 21.4. In series [4], the EC50 was determined as 0.77 µM.

Consider `COc1ccc(C(=O)N[C@@H](Cc2c[nH]cn2)C(=O)N/N=C/c2ccco2)cc1`, for which, in series [1], the CC50 at 120 h is over 100 µM. For the same compound, the selectivity ratio in series [2] is over 11.8. The Activity (milli optical density/minute) in series [3] is 29.3. The EC50 in series [4] stood at 8.44 µM.

Turning to `COc1ccc(C(=O)N[C@H](C(=O)N/N=C/c2ccc(C)cc2)[C@H](C)O)cc1`, the CC50 at 120 h in series [1] was over 100 µM. Moreover, in series [2], the selectivity ratio was over 12.2. Also, the Activity (milli optical density/minute) in series [3] worked out at 11.9. Further, the EC50 in series [4] is 8.17 µM.

Turning to `COc1ccc(C(=O)N[C@@H](C)C(=O)N/N=C/c2ccccc2)cc1`, in series [1], the CC50 at 120 h was over 100 µM. The selectivity ratio in series [2] was over 15.6. For the same compound, in series [4], the concentration giving a half-maximal response (EC50) amounted to 6.41 µM.

In the case of `CC[C@@H](C)[C@H](NC(=O)c1ccc(OC)cc1)C(=O)N/N=C/c1ccccc1`, the CC50 at 120 h in series [1] was 77.9 µM. Besides, the selectivity ratio in series [2] came to 10.2. Moreover, the Activity (milli optical density/minute) in series [3] came out at 25.4. Also, the EC50 in series [4] is 7.65 µM.

Regarding `COc1ccc(C(=O)N[C@H](C(=O)N/N=C/c2ccc(Cl)cc2)[C@@H](C)O)cc1`, the CC50 at 120 h in series [1] is over 100 µM. Besides, the selectivity ratio in series [2] was over 20.1. Also, the Activity (milli optical density/minute) in series [3] was found to be 49.5. In series [4], the EC50 came out at 4.98 µM.

With `COc1ccc(C(=O)N[C@@H](Cc2ccc(O)cc2)C(=O)N/N=C/c2ccc(O)cc2)cc1`, the CC50 at 120 h in series [1] is over 100 µM. Besides, in series [2], the selectivity ratio was over 12.8. The Activity (milli optical density/minute) in series [3] turned out to be 8.77. The EC50 in series [4] was determined as 7.81 µM.

As for `COc1ccc(C(=O)N[C@@H](Cc2ccc(O)cc2)C(=O)N/N=C/c2ccc(C)cc2)cc1`, the CC50 at 120 h in series [1] is 41.1 µM. Besides, the selectivity ratio in series [2] was 7.9. Also, the Activity (milli optical density/minute) in series [3] was determined as 20.4. For the same compound, the EC50 in series [4] was 5.21 µM.

With `COc1ccc(C(=O)N[C@@H](Cc2ccc(O)cc2)C(=O)N/N=C/c2ccco2)cc1`, the CC50 at 120 h in series [1] amounted to 30.6 µM. The selectivity ratio in series [2] turned out to be 3.38. Also, in series [3], the Activity (milli optical density/minute) turned out to be 19.1. Also, the EC50 in series [4] was found to be 9.03 µM.

As for `CC[C@@H](C)[C@H](NC(=O)c1ccc(OC)cc1)C(=O)N/N=C/c1ccc(O)cc1`, in series [1], the CC50 at 120 h was over 100 µM. Moreover, the selectivity ratio in series [2] was over 24.1. Moreover, the Activity (milli optical density/minute) in series [3] was determined as 30.1. Besides, the EC50 in series [4] stood at 4.15 µM.

With `COc1ccc(C(=O)N[C@H](C(=O)N/N=C/c2ccccc2)C(C)C)cc1`, the CC50 at 120 h in series [1] was over 100 µM. In addition, in series [2], the selectivity ratio is over 24.5. In addition, the EC50 in series [4] is 4.08 µM.

Take `COc1ccc(C(=O)N[C@H](C(=O)N/N=C/c2ccc(O)cc2)[C@@H](C)O)cc1`: the CC50 at 120 h in series [1] was over 100 µM. Moreover, the selectivity ratio in series [2] was over 12.3. For the same compound, the Activity (milli optical density/minute) in series [3] was found to be 24.9. For the same compound, the EC50 in series [4] worked out at 8.13 µM.

For `Cc1ccc(S(=O)(=O)C[C@@H](Cc2ccccc2)C(=O)N/N=C/c2ccc3c(c2)OCO3)cc1`, in series [4], the EC50 was found to be 0.17 µM.

With `CC[C@@H](C)[C@H](NC(=O)c1ccc(OC)cc1)C(=O)N/N=C/c1ccc(C)cc1`, the CC50 at 120 h in series [1] is over 100 µM. The selectivity ratio in series [2] was over 7.2. Further, the Activity (milli optical density/minute) in series [3] worked out at 33.4. Further, the EC50 in series [4] stood at 13.9 µM. Further, the inhibition result in series [5] was “inactive”.

Consider `COc1ccc(C(=O)N[C@@H](Cc2c[nH]cn2)C(=O)N/N=C/c2ccc(O)cc2)cc1`, for which the CC50 at 120 h in series [1] was over 100 µM. Also, the selectivity ratio in series [2] was over 31.4. Moreover, the Activity (milli optical density/minute) in series [3] is 24.7. The EC50 in series [4] came to 3.18 µM.

With `CCC(C)[C@H](NC(=O)c1ccc(OC)cc1)C(=O)N/N=C/c1ccc(Cl)cc1` (mixture of isomers), the CC50 at 120 h in series [1] was over 100 µM. Besides, the selectivity ratio in series [2] is over 12.3. In addition, the Activity (milli optical density/minute) in series [3] was found to be 10.2. The EC50 in series [4] was 8.1 µM.

In the case of `COc1ccc(C(=O)N[C@@H](Cc2c[nH]cn2)C(=O)N/N=C/c2ccccc2)cc1`, in series [1], the CC50 at 120 h is over 100 µM. Further, in series [2], the selectivity ratio is over 179. In addition, the Activity (milli optical density/minute) in series [3] was found to be 3.26. Further, the EC50 in series [4] amounted to 0.56 µM. Moreover, in series [5], the inhibition result is “Active”.

The record behind these values is ChEMBL document CHEMBL1157643, “SAR and molecular mechanism study of novel acylhydrazone compounds targeting HIV-1 CA” (Bioorg Med Chem, 2010).
